In assay [1] the target is T1, Steryl-sulfatase (Homo sapiens) (UniProt P08842).
T1 sequence (whole entry): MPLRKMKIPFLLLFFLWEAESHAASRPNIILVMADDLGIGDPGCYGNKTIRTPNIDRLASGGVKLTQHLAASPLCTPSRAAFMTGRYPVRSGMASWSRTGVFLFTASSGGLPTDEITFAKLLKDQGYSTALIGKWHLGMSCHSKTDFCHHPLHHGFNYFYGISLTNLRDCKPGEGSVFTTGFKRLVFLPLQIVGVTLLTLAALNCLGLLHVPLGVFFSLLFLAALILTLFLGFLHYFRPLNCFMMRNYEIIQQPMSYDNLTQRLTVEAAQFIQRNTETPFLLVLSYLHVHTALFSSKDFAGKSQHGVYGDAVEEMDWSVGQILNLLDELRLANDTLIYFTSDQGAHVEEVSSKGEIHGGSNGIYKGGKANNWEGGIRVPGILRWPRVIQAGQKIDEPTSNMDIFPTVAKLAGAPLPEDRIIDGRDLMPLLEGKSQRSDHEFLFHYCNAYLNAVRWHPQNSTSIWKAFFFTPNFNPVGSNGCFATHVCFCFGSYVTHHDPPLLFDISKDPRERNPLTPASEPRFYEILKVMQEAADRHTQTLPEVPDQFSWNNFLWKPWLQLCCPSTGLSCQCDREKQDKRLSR
Description: Tested for inhibition of estrone sulfatase in MCF-7 breast cancer cells using 2 nM substrate concentration at 0.1 uM. In kind it is cell-based. The conditions noted are these: MCF7.

The target of assay [2] is T1, Steryl-sulfatase (Homo sapiens). To be noted: MCF7; 1 uM.
Assay [3] has the same target. Description: Tested for inhibition of estrone sulfatase in MCF-7 breast cancer cells using 2 nM substrate concentration at 10 uM. In kind it is cell-based. To be noted: MCF7.
The target of another assay is T2, Steryl-sulfatase (Homo sapiens, UniProt P08842).
T2 sequence (P08842 whole entry): T1 sequence (whole entry)
Description: Tested for inhibition of estrone sulfatase in placental microsomal preparation (100000 g pellet) using substrate concentration of 20 uM. In kind it is microsomes, Placenta. The method in brief: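 Placental microsomal preparation (100 000-g pellet) assayed with saturating [3H]estrone sulfate substrate (20 μM); IC50 derived for sulfatase inhibition.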

The target in assay [4] is T1, Steryl-sulfatase (Homo sapiens). Description: Tested for inhibition of estrone sulfatase in MCF-7 breast cancer cells using 2 nM substrate concentration at 1 uM. The conditions noted are these: MCF7. In kind it is cell-based.
Assay [5] shares this target. Description: Tested for enzyme activity recovered after 20h in MCF-7 breast cancer cells at 1 uM. To be noted: MCF7.
Assay [6] shares this target. Description: Tested for inhibition of estrone sulfatase in MCF-7 breast cancer cells using 2 nM substrate concentration at 10 uM; NI=No inhibition. In kind it is cell-based. To be noted: MCF7.
For assay [7] the target is unchanged. Description: Tested for inhibition of estrone sulfatase in MCF-7 breast cancer cells using 2 nM substrate concentration at 1 uM; NI=No inhibition. To be noted: MCF7. It is filed as cell-based.

This is an account of results in ChEMBL document CHEMBL1127473, “Estrone sulfamates: potent inhibitors of estrone sulfatase with therapeutic potential” (J Med Chem, 1994).

pIC50: −log10 of the molar value. Activity calls are given as the source filed them. The rule behind the calls is not given here. Where only a bound is given, the exact number is not on record here.

What is called inhibition is the relative decrease from the control value, in per cent. By pIC50 is commonly meant the IC50 on a negative log10 scale, so that one unit is a factor of ten. For `C[C@]12CC[C@@H]3c4ccc(OS(N)(=O)=O)cc4CCC3[C@@H]1CCC2=O` (single isomer, unassigned) [EMATE], the inhibition in assay [1], in assay [3] and in assay [4] was > 99% throughout. Besides, the “% activity recovered” value in assay [2] is “inactive”. Besides, the pIC50 against Steryl-sulfatase is 7.10.
The compound `CNS(=O)(=O)Oc1ccc2c(c1)CCCC2` gave an inhibition in assay [3] of 22%.
For the compound `NS(=O)(=O)Oc1ccc2c(c1)CCCC2`, the inhibition came out at 97% in assay [3] and 47% in assay [4].
As to `CN(C)S(=O)(=O)Oc1ccc2c(c1)CCC1[C@@H]2CC[C@]2(C)C(=O)CC[C@@H]12` (single isomer, unassigned), the inhibition in assay [1] is 79%; in assay [3], 90%; in assay [4] it was 87%. This compound had a % activity recovered in assay [5] of 80%.
For `CNS(=O)(=O)Oc1ccc2c(c1)CCC1[C@@H]2CC[C@]2(C)C(=O)CC[C@@H]12` (single isomer, unassigned), in assay [5], the % activity recovered was > 50%. Also, the inhibition in assay [3] stood at 93%; in assay [4], 87%.
On to `CSP(=O)(O)Oc1ccc2c(c1)CC[C@@H]1[C@@H]2CC[C@]2(C)C(=O)CC[C@@H]12`, for which the inhibition in assay [1] was determined as 52%; in assay [3] it was 96%; in assay [4], 74%. Also, at Steryl-sulfatase, the pIC50 is 4.37.
In the case of `CN(C)S(=O)(=O)Oc1ccc2c(c1)CCCC2`, the inhibition result in assay [6] and in assay [7] was “inactive” throughout.
